Source: ChEMBL document CHEMBL4346663, “N-Cinnamoylanthranilates as human TRPA1 modulators: Structure-activity relationships and channel binding sites” (Eur J Med Chem, 2019)
Active and inactive are the calls of the source. No cut-off for these calls is given here.

What was measured:
[1] = target: T1, Transient receptor potential cation channel subfamily A member 1 (Homo sapiens, UniProt O75762); assay: Agonist activity at human TRPA1 expressed in HEK293 cells assessed as increase in calcium influx at 30 uM by Fluo-4-AM dye based fluorescence assay relative to calcimycin; assay type: cell-based
T1 sequence (O75762 whole entry): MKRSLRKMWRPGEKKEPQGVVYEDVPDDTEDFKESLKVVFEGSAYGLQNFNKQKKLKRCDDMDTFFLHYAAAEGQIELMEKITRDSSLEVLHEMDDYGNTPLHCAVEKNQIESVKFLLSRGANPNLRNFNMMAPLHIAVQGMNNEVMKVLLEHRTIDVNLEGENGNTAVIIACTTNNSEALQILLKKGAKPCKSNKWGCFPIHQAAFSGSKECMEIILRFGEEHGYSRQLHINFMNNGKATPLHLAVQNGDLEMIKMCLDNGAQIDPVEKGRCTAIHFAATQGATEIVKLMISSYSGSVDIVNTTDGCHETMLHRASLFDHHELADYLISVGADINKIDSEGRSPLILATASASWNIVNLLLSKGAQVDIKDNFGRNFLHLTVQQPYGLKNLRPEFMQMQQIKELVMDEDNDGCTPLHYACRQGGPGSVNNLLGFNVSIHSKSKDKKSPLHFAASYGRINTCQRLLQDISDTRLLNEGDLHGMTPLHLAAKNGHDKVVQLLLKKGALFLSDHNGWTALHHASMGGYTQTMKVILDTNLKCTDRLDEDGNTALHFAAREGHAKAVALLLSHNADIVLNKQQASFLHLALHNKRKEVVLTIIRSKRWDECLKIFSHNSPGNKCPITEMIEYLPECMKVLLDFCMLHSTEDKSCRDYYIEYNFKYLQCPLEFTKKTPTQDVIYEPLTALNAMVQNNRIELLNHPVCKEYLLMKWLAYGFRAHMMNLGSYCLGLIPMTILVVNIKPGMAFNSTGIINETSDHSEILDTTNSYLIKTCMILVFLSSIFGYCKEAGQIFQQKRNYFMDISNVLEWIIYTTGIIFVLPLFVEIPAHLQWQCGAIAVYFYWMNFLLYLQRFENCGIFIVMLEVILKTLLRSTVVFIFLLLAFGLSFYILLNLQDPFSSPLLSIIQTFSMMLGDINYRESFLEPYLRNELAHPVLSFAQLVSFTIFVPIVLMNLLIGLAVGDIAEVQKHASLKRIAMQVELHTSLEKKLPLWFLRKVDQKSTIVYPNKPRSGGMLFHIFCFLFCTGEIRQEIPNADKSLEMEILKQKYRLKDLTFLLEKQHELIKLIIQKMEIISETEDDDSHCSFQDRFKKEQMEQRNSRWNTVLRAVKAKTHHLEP
Method in brief: (§1)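 Stably transfected hTRPA1- or hTRPM8-HEK293 cells on poly-D-lysine plates for 48 h, loaded with Fluo-4AM (2 µM, 45 min, dark, room temperature), in isotonic HEPES buffer pH 7.4. FlexStation 240 s run: 20 s baseline, compound added, calcimycin added at 180 s. ΔRFU expressed as % calcimycin, DMSO-subtracted. Screening N = 3. Dose-response curves fitted for logEC50 (N = 3 in duplicate or triplicate).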

[2] = target: T1, Transient receptor potential cation channel subfamily A member 1; assay: Antagonist activity at human TRPA1 expressed in HEK293 cells assessed as increase in calcium influx at 100 uM incubated for 10 mins prior to CA addition by Fluo-4-AM dye based fluorescence assay relative to CA; assay type: cell-based; parameters: scale not given: the % may be the effect or the level left
Method in brief: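 hTRPA1-HEK293 cells loaded with Fluo-4AM (2 µM). Compound pre-incubated 10 min, then cinnamaldehyde standard agonist added. FlexStation read, ex 485/em 538 nm. ΔRFU normalized to the CA response set at 100 % after DMSO vehicle subtraction. N = 3. logIC50 taken from dose-response fits.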

[3] = target: T2, Transient receptor potential cation channel subfamily M member 8 (Homo sapiens, UniProt Q7Z2W7); assay: Agonist activity at human TRPM8 expressed in HEK293 cells assessed as increase in calcium influx at 30 uM by Fluo-4-AM dye based fluorescence assay relative to calcimycin; assay type: cell-based; method in brief: as §1
Target sequence in this assay (Q7Z2W7 whole entry, looked up): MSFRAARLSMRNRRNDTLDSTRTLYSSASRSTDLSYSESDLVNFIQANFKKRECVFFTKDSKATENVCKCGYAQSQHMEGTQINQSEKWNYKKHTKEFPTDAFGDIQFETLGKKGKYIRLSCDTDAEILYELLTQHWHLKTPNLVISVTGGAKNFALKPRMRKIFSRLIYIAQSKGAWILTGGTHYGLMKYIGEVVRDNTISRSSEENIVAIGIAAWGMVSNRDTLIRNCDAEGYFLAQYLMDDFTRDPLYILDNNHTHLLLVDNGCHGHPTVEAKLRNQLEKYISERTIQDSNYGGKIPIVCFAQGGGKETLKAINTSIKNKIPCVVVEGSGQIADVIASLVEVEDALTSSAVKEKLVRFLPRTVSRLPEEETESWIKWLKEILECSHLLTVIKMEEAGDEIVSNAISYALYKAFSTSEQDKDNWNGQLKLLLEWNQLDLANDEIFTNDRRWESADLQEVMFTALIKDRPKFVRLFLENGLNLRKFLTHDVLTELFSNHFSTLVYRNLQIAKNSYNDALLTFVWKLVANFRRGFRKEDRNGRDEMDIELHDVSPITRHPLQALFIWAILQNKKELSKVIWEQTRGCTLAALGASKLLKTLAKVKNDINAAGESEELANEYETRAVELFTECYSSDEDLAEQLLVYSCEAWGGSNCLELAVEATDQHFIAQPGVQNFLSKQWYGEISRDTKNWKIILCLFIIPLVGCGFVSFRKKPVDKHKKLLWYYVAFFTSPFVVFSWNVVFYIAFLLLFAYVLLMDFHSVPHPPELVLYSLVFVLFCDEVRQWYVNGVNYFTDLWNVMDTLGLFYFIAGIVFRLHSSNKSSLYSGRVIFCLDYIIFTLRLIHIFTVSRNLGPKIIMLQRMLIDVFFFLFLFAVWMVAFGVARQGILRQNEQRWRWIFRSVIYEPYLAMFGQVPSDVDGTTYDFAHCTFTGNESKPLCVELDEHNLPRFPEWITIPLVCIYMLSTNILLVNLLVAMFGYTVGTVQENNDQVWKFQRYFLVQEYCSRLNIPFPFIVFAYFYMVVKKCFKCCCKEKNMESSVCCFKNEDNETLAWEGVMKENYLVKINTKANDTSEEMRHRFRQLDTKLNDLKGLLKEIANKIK

[4] = target: T2, Transient receptor potential cation channel subfamily M member 8; assay: Antagonist activity at human TRPM8 expressed in HEK293 cells assessed as increase in calcium influx at 100 uM incubated for 10 mins prior to WS5 challenge by Fluo-4-AM dye based fluorescence assay relative to WS5; assay type: cell-based; parameters: scale not given: the % may be the effect or the level left
Method in brief: (§2)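 hTRPM8-HEK293 cells loaded with Fluo-4AM (2 µM, 45 min). Test compound pre-incubated 10 min before WS5 standard agonist. FlexStation fluorescence at 485/538 nm. ΔRFU given as % of WS5 response after DMSO vehicle subtraction. N = 3. IC50 from dose-response curves.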
Target sequence in this assay (Q7Z2W7 whole entry, looked up): as above

[5] = Dissociation constant, pKa of the compound at pH 7.4; assay type: physicochemical
[6] = target: T2, Transient receptor potential cation channel subfamily M member 8; assay: Agonist activity at human TRPM8 expressed in HEK293 cells assessed as increase in calcium influx at 100 uM by Fluo-4-AM dye based fluorescence assay relative to calcimycin; assay type: cell-based; method in brief: as §1
Target sequence in this assay (Q7Z2W7 whole entry, looked up): as above

[7] = target: T1, Transient receptor potential cation channel subfamily A member 1; assay: Agonist activity at human TRPA1 expressed in HEK293 cells assessed as increase in calcium influx by Fluo-4-AM dye based fluorescence assay; assay type: cell-based; details: for EC50: read-out: EC50; method in brief: as §1
[8] = target: T1, Transient receptor potential cation channel subfamily A member 1; assay: Antagonist activity at human TRPA1 expressed in HEK293 cells assessed as inhibition of CA-induced increase in calcium influx incubated for 10 mins prior to CA addition by Fluo-4-AM dye based fluorescence assayy; assay type: cell-based
[9] = system: Transient receptor potential cation channel subfamily A member 1 (Homo sapiens), O75762 [F909A]; assay: Agonist activity at human TRPA1 Phe909Ala mutant expressed in HEK293 cells assessed as Ca2+ influx at 30 uM by fluorescence assay; assay type: cell-based
Chain of Transient receptor potential cation channel subfamily A member 1 (Homo sapiens), O75762 [F909A] (O75762 whole entry F909A): as the sequence (O75762 whole entry) above, with F909A counted along it
Method in brief: (§3)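 HEK293 cells stably expressing hTRPA1 point mutants (C621A, F909A or F944A), single-cell cloned under G418 selection. Cells plated on poly-D-lysine for 48 h, loaded with Fluo-4AM 2 µM for 45 min at room temperature. FlexStation read (ex 485/em 538 nm): 20 s baseline, compound added, calcimycin added at 180 s. Response expressed as % calcimycin from ΔRFU, vehicle-subtracted, and compared with wild-type hTRPA1 cells.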

[10] = system: Transient receptor potential cation channel subfamily A member 1 (Homo sapiens), O75762 [F944A]; assay: Agonist activity at human TRPA1 Phe944Ala mutant expressed in HEK293 cells assessed as Ca2+ influx at 30 uM by fluorescence assay; assay type: cell-based; method in brief: as §3
Chain of Transient receptor potential cation channel subfamily A member 1 (Homo sapiens), O75762 [F944A] (O75762 whole entry F944A): as the sequence (O75762 whole entry) above, with F944A counted along it

[11] = system: Transient receptor potential cation channel subfamily A member 1 (Homo sapiens), O75762 [F909A]; assay: Agonist activity at human TRPA1 Phe909Ala mutant expressed in HEK293 cells assessed as Ca2+ influx at 10 uM by fluorescence assay; assay type: cell-based; method in brief: as §3
[12] = target: T1, Transient receptor potential cation channel subfamily A member 1; assay: Agonist activity at human TRPA1 expressed in HEK293 cells assessed as increase in calcium influx at 3 uM by Fluo-4-AM dye based fluorescence assay relative to calcimycin; assay type: cell-based; method in brief: as §1
[13] = target: T2, Transient receptor potential cation channel subfamily M member 8; assay: Antagonist activity at human TRPM8 expressed in HEK293 cells assessed as increase in calcium influx at 3 uM incubated for 10 mins prior to WS5 challenge by Fluo-4-AM dye based fluorescence assay relative to WS5; assay type: cell-based; parameters: scale not given: the % may be the effect or the level left; method in brief: as §2
Target sequence in this assay (Q7Z2W7 whole entry, looked up): as the sequence (Q7Z2W7 whole entry, looked up) above

[14] = target: T2, Transient receptor potential cation channel subfamily M member 8; assay: Antagonist activity at human TRPM8 expressed in HEK293 cells assessed as inhibition in WS5-induced increase in calcium influx incubated for 10 mins prior to WS5 challenge by Fluo-4-AM dye based fluorescence assay; assay type: cell-based; method in brief: as §2
Target sequence in this assay (Q7Z2W7 whole entry): as the sequence (Q7Z2W7 whole entry, looked up) above

Compound	Activity [1] [%]	Activity [2] [%]	Activity [3]	Activity [4] [%]	pKa [5]	Activity [6]	Activity [12] [%]	Activity [13] [%]	further results
O=C(O)[C@@H]1CCCN1C(=O)/C=C/c1ccccc1	5	79	inactive	65	3.2	inactive			
COc1ccc(/C=C/C(=O)Nc2ccccc2C(=O)O)cc1	27	19	inactive	68	3.5	inactive			EC50 [7]: 49 µM; IC50 [8]: 12 µM; Activity [9]: Active; Activity [10]: inactive
O=C(Nc1ccccc1C(=O)O)/C(=C/c1ccccc1)c1ccccc1	66	22	14%		3.4	34%			EC50 [7]: 11 µM; Activity [11]: Active
O=C(/C=C/c1ccc(O)c(O)c1)Nc1ccccc1C(=O)O					3.5	inactive			
CCOc1cc(/C=C/C(=O)Nc2ccccc2C(=O)O)ccc1O	5	34	inactive	73	3.5	inactive			IC50 [8]: 106 µM
COC(=O)c1ccccc1NC(=O)/C=C/c1ccccc1Cl					13.7		29	53	
Cc1ccc(/C=C/C(=O)Nc2ccccc2C(=O)O)cc1	30	40	inactive	48	3.5	inactive			EC50 [7]: 149 µM; Activity [9]: Active; Activity [10]: inactive
COC(=O)c1ccccc1NC(=O)/C=C/c1ccc(C)cc1					13.9		28	88	
COC(=O)c1ccccc1NC(=O)/C=C/c1ccc(C(F)(F)F)cc1					13.7		29	81	
COC(=O)c1ccccc1NC(=O)/C=C/c1ccc(OC(C)=O)cc1					13.8		10	84	
COc1ccccc1/C=C/C(=O)Nc1ccccc1C(=O)O	33	14	inactive	32	3.4	inactive			EC50 [7]: 75 µM; IC50 [8]: 51 µM; IC50 [14]: 41 µM
COc1ccc(/C=C/C(=O)Nc2ccccc2C(=O)O)cc1OC	6	56	inactive	65	3.5	inactive			IC50 [8]: 126 µM
O=C(/C=C/c1ccc([N+](=O)[O-])cc1)Nc1ccccc1C(=O)O	25	33	inactive	39	3.4	inactive			EC50 [7]: 219 µM
COC(=O)c1ccccc1NC(=O)/C=C/c1ccc(N(C)C)cc1					4.8		27	86	
O=C(CCc1ccccc1)Nc1ccccc1C(=O)O	10	81	inactive	48	3.5	inactive			
C/C(=C\c1ccccc1)C(=O)Nc1ccccc1C(=O)O	33	29	inactive	28	3.5	inactive			EC50 [7]: 133 µM; IC50 [14]: 27 µM; Activity [9]: Active; Activity [10]: inactive
COc1cccc(NC(=O)/C=C/c2ccc(Cl)cc2)c1									pEC50 [7]: inactive
CC(=C\c1ccc(Cl)cc1)/C(C)=N/O [AP18 5]									IC50 [8]: 4 µM
COC(=O)c1ccccc1NC(=O)/C=C/c1ccc(Br)cc1					13.8		41	79	
CN(C)c1ccc(/C=C/C(=O)Nc2ccccc2C(=O)O)cc1					3.5	inactive			
C=CCN=C=S									Activity [11]: Active
O=C(/C=C/c1ccccc1)Nc1ccccc1C(=O)O	24	42	inactive	48	3.5	inactive			
C=CC=O [ACROLEIN]									EC50 [7]: 27 µM; Activity [9]: Active; Activity [10]: inactive
O=C(O)C1CCCCN1C(=O)/C=C/c1ccccc1 (racemic)	7	71	inactive	72	3.3	inactive			
COC(=O)c1ccccc1NC(=O)/C=C/c1ccc(Cl)cc1					13.8		45	70	
COC(=O)c1ccccc1NC(=O)/C=C/c1ccc([N+](=O)[O-])cc1					13.6				
COc1ccc(CCC(=O)Nc2ccccc2C(=O)O)cc1	6	74	inactive	57	3.5	inactive			
Cc1ccc(C(C)C)cc1O [CARVACROL]									EC50 [7]: 17 µM; Activity [9]: inactive; Activity [10]: inactive
COC(=O)c1ccccc1NC(=O)/C=C/c1ccc(OC(C)=O)c(OC(C)=O)c1					13.6		12	102	
COC(=O)c1ccccc1NC(=O)/C=C/c1ccc(F)cc1					13.9		34	85	
